In ChEMBL document CHEMBL1125912, “Topically active carbonic anhydrase inhibitors. 4. [(Hydroxyalkyl)sulfonyl]benzene and [(hydroxyalkyl)sulfonyl]thiophenesulfonamides” (J Med Chem, 1991):
≈ marks a conversion by molar mass, not a printed value.

Assays:
[1] = Partition coefficient (pH 7.4); assay type: ADME; conditions: octanol/water
Method in brief: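 1-Octanol/phosphate buffer partition at pH 7.4 and 0.1 ionic strength. The compound was equilibrated between the phases and the concentration in each phase was measured by UV spectrophotometry.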

[2] = Dissociation constant (pKa) (determined in 30% EtOH/water); assay type: physicochemical
[3] = Solubility (buffer pH 7.4); assay type: physicochemical; conditions: read-out: S
Method in brief: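 Solubility in 50 mM phosphate buffer, pH 7.4.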

Oryctolagus cuniculus [4] = assay: Tested in vivo for the IOP (intraocular pressure) recovery after 50 uL dose of 2% concentration in albino rabbits.; assay type: functional, Eye
Method in brief: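 Conscious albino rabbits. Aqueous humor production was assessed indirectly by IOP recovery rate. A single bilateral 50-µL instillation of 2% (w/v) in 0.5% aqueous (hydroxyethyl)cellulose vehicle was given. Results are percent change from control, tested by Dunnett's two-tailed test (P<0.05).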

Oryctolagus cuniculus [5] = species on record: Oryctolagus cuniculus; assay: Maximum fall in IOP after 50 uL dose of 0.5% concentration in alpha-CT rabbit model; assay type: functional
Method in brief: (§1)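 Alpha-chymotrypsinized rabbit model of ocular hypertension. Single 50-µL bilateral instillation of a 0.5% (w/v) solution in 0.5% aqueous (hydroxyethyl)cellulose vehicle. Read-out is the fall in IOP.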

Carbonic anhydrase 2 = Carbonic anhydrase 2 (Homo sapiens, UniProt P00918); assay: Inhibitory activity against human carbonic anhydrase II using pH stat assay; assay type: functional; conditions: read-out: I50
Oryctolagus cuniculus [6] = species on record: Oryctolagus cuniculus; assay: Maximum fall in IOP after 50uL dose of 0.5% concentration in alpha-CT rabbit model; ns = 'no significant statistical change'; assay type: functional, organism-based; method in brief: as §1
Oryctolagus cuniculus [7] = species on record: Oryctolagus cuniculus; assay: Maximum fall in IOP after 50 microL dose of 0.5% concentration in alpha-CT rabbit model.; assay type: functional; method in brief: as §1

| SMILES | D [1] | pKa [2] | solubility [3] [µg/mL] | Change from control (Oryctolagus cuniculus [4]) [%] | Max fall in IOP (Oryctolagus cuniculus [5]) [mmHg] | IC50 (Carbonic anhydrase 2) [nM] | Max fall in IOP (Oryctolagus cuniculus [6]) | Max fall in IOP (Oryctolagus cuniculus [7]) [mmHg] |
| --- | --- | --- | --- | --- | --- | --- | --- | --- |
| NS(=O)(=O)c1ccc(S(=O)(=O)CCCO)c(F)c1 | 0.39 | 9.02 | 6600 (≈ 22.2 mM) | -43 | -6.2 | 4.5 | – | – |
| NS(=O)(=O)c1ccc(SCCCO)s1 | 7 | 9.32 | 9500 (≈ 37.5 mM) | – | – | 10 | – | – |
| NS(=O)(=O)c1ccc(S(=O)(=O)CCCCO)cc1 | 0.25 | 9.6 | 2100 (≈ 7.16 mM) | – | – | 7 | – | – |
| NS(=O)(=O)c1ccc(SCCO)c(C(=O)O)c1 | 0.01 | 10.4 | 9300 (≈ 33.5 mM) | – | – | – | – | – |
| NS(=O)(=O)c1ccc(SCCO)cc1 | 2.3 | 9.27 | 3500 (≈ 15 mM) | – | – | – | – | – |
| NS(=O)(=O)c1ccc(S(=O)(=O)CCCO)s1 | 0.44 | 8.32 | 14600 (≈ 51.2 mM) | – | – | 6 | – | – |
| COC(=O)c1cc(S(N)(=O)=O)ccc1SCCCO | 5.5 | 9.3 | 1300 (≈ 4.26 mM) | -30 | -4.5 | 700 | – | – |
| NS(=O)(=O)c1ccc(S(=O)(=O)CCCO)cc1 | 0.23 | 8.98 | 7200 (≈ 25.8 mM) | -37 | – | 12 | No significance | – |
| NS(=O)(=O)c1ccc(S(=O)(=O)CCCO)c(C(=O)O)c1 | 0.002 | 9.28 | 53000 (≈ 164 mM) | – | – | 900 | – | – |
| Nc1cc(S(N)(=O)=O)ccc1S(=O)(=O)CCO | 0.25 | 9.5 | 13200 (≈ 47.1 mM) | – | – | 51 | – | – |
| CC(=O)OCCS(=O)(=O)c1ccc(S(N)(=O)=O)s1 | 1.3 | 8.65 | 880 (≈ 2.81 mM) | – | – | 5.5 | – | – |
| NS(=O)(=O)c1ccc(CCCO)cc1 | 1.48 | 10.2 | 20000 (≈ 92.9 mM) | – | – | 64 | – | – |
| CC(C)CNCCCS(=O)(=O)c1ccc(S(N)(=O)=O)s1 | 0.45 | 9.3 | – | – | – | 18 | – | – |
| Nc1cc(S(N)(=O)=O)ccc1S(=O)(=O)CCCO | 0.33 | 9.15 | 8400 (≈ 28.5 mM) | – | – | 23 | – | – |
| NS(=O)(=O)c1ccc(SCCCO)c(Cl)c1 | 39 | 9.45 | 280 (≈ 0.994 mM) | – | – | 9 | – | – |
| COC(=O)c1cc(S(N)(=O)=O)ccc1S(=O)(=O)CCO | 0.34 | 9.2 | 33400 (≈ 103 mM) | -24 | -6.3 | 30 | – | – |
| CC(=O)OCCCCc1ccc(S(N)(=O)=O)cc1 | – | 10.5 | 8000 (≈ 29.5 mM) | – | – | – | – | – |
| NS(=O)(=O)c1ccc(SCCCCO)s1 | 9 | 9.5 | 9300 (≈ 34.8 mM) | – | – | 3 | – | – |
| NS(=O)(=O)c1ccc(SCCCCO)cc1 | 8.48 | 10.2 | 800 (≈ 3.06 mM) | – | – | 9 | – | – |
| NS(=O)(=O)c1ccc(S(=O)(=O)CCCO)c([N+](=O)[O-])c1 | 0.9 | 8 | 800 (≈ 2.47 mM) | – | – | – | – | – |
| NS(=O)(=O)c1ccc(SCCCO)c(C(=O)O)c1 | 0.01 | 9.94 | 8800 (≈ 30.2 mM) | – | – | 10000 | – | – |
| NS(=O)(=O)c1ccc(CCCCO)cc1 | 3.7 | 10.3 | 14700 (≈ 64.1 mM) | – | – | 15 | – | – |
| NS(=O)(=O)c1ccc(S(=O)(=O)CCO)s1 | 0.29 | 8.65 | 22000 (≈ 81.1 mM) | – | – | 6 | – | – |

| SMILES | D [1] | pKa [2] | solubility [3] [µg/mL] | Change from control (Oryctolagus cuniculus [4]) [%] | Max fall in IOP (Oryctolagus cuniculus [5]) [mmHg] | IC50 (Carbonic anhydrase 2) [nM] | Max fall in IOP (Oryctolagus cuniculus [6]) | Max fall in IOP (Oryctolagus cuniculus [7]) [mmHg] |
| --- | --- | --- | --- | --- | --- | --- | --- | --- |
| NS(=O)(=O)c1ccc(SCCCO)c(F)c1 | 9.8 | 9.64 | 900 (≈ 3.39 mM) | -30 | -3.6 | 3.5 | – | – |
| COC(=O)c1cc(S(N)(=O)=O)ccc1S(=O)(=O)CCCO | 0.5 | 8.9 | 1500 (≈ 4.45 mM) | – | – | 20 | – | – |
| NS(=O)(=O)c1ccc(S(=O)(=O)CC(O)CO)cc1 (centres undefined) | – | 9.35 | 14900 (≈ 50.5 mM) | – | – | – | – | – |
| NS(=O)(=O)c1ccc(S(=O)(=O)CCCCO)c(F)c1 | 0.55 | 9.18 | 4300 (≈ 13.8 mM) | – | – | 4 | – | – |
| NS(=O)(=O)c1ccc(SCCO)s1 | 2.4 | 9.46 | 49000 (≈ 205 mM) | – | – | 30 | – | – |
| NS(=O)(=O)c1cc2ccc(O)cc2s1 | – | – | – | -31 | – | – | – | -5.4 |
| NS(=O)(=O)c1ccc(SCCCCCO)cc1 | 10.9 | 9.25 | 600 (≈ 2.18 mM) | – | – | 4.3 | – | – |
| NS(=O)(=O)c1ccc(CCCCCO)cc1 | 11 | 10.3 | 2600 (≈ 10.7 mM) | -38 | – | 8 | – | – |
| COCC(=O)OCCCS(=O)(=O)c1ccc(S(N)(=O)=O)s1 | 0.72 | 8.1 | 970 (≈ 2.71 mM) | – | – | 4.5 | – | – |
| CC(=O)OCCCS(=O)(=O)c1ccc(S(N)(=O)=O)s1 | 1.47 | 8.05 | 920 (≈ 2.81 mM) | – | – | 5 | – | – |
| NS(=O)(=O)c1ccc(CCCO)c(F)c1 | – | – | – | – | – | 20 | – | – |
| NS(=O)(=O)c1ccc(SCCO)c(F)c1 | 5.3 | 9.76 | 6000 (≈ 23.9 mM) | -34 | – | 9 | No significance | – |
| CC(=O)Oc1ccc2cc(S(N)(=O)=O)sc2c1 | – | – | – | -43 | – | – | – | -5.5 |
| NS(=O)(=O)c1ccc(SCCCO)cc1 | 6.25 | 10.2 | 1400 (≈ 5.66 mM) | – | – | 20 | – | – |
| CC(C)(O)CCSc1ccc(S(N)(=O)=O)cc1 | 25.2 | 10 | 400 (≈ 1.45 mM) | -51 | – | 20 | No significance | – |
| CC(C)(O)CCS(=O)(=O)c1ccc(S(N)(=O)=O)cc1 | 0.82 | 9.28 | 3500 (≈ 11.4 mM) | – | – | 25 | – | – |
| NS(=O)(=O)c1ccc(SCCO)c([N+](=O)[O-])c1 | 2.4 | 9.42 | 500 (≈ 1.8 mM) | – | – | 21 | – | – |
| NS(=O)(=O)c1ccc(S(=O)(=O)CCCCO)s1 | 0.46 | 8.67 | 9900 (≈ 33.1 mM) | – | – | 2.3 | – | – |
| NS(=O)(=O)c1ccc(SCCCCO)c(F)c1 | 19 | 9.82 | 1000 (≈ 3.58 mM) | – | – | 1.5 | – | – |
| NS(=O)(=O)c1ccc(S(=O)(=O)CCO)c(F)c1 | 0.25 | 9 | 3300 (≈ 11.6 mM) | -37 | – | 5 | No significance | – |
| NS(=O)(=O)c1ccc(SCCCO)c([N+](=O)[O-])c1 | 9.1 | 9.38 | 100 (≈ 0.342 mM) | – | – | 23 | – | – |
| CC(C)COC(=O)OCCCS(=O)(=O)c1ccc(S(N)(=O)=O)s1 | – | – | 80 (≈ 0.208 mM) | – | – | – | – | – |
